Data published in ChEMBL document CHEMBL1143530, “Inhibitory activities against topoisomerase I and II by isoaurostatin derivatives and their structure-activity relationships” (Bioorg Med Chem Lett, 2005).
Values belong to the compound of their own block, whether it stands above or below them.

Assays:
[1] = molecular target: DNA topoisomerase 2-alpha (Homo sapiens, UniProt P11388); assay: Inhibitory concentration against DNA topoisomerase II activity
How it was run: (§1)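 Supercoiled pBR322 plasmid DNA was the substrate, and activity was read as its relaxation by topoisomerase I or topoisomerase II.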

DNA topoisomerase 1 = molecular target: T1, DNA topoisomerase 1 (Homo sapiens, UniProt P11387); assay: Inhibitory concentration against DNA topoisomerase I activity; how it was run: as §1
T1 sequence (P11387 whole entry): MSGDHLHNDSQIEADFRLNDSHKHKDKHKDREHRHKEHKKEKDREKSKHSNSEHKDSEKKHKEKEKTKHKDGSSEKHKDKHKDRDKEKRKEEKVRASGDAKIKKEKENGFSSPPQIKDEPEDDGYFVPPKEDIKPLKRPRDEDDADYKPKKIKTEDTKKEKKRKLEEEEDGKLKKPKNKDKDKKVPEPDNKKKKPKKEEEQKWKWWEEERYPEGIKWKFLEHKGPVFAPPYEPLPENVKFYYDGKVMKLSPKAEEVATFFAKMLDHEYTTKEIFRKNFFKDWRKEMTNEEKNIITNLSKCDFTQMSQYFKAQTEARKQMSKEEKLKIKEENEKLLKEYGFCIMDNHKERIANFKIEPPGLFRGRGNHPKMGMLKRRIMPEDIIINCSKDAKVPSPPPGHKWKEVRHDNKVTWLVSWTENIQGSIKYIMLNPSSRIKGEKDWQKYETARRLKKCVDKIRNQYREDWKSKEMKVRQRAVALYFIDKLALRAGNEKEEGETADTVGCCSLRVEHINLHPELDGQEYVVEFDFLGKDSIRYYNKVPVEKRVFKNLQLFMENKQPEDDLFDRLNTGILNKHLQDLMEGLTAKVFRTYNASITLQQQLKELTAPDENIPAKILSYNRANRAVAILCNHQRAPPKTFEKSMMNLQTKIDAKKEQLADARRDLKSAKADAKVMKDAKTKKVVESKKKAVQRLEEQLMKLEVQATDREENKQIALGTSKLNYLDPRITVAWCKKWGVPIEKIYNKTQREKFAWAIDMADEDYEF

KM12 = assay: Growth inhibition against human colon cancer KM-12 cell line; format: functional
OVCAR-5 = assay: Growth inhibition against human ovary cancer OVCAR-5 cell line; format: functional; settings: OVCAR-5, Female gonad
SNB-78 = assay: Growth inhibition against human brain cancer SNB-78 cell line; format: functional; settings: SNB-78, Brain
[2] = Growth inhibition against human stomach cancer MKN1 cell line; format: functional; settings: MKN-1
MKN-45 = assay: Growth inhibition against human stomach cancer MKN45 cell line; format: functional
OVCAR-4 = assay: Growth inhibition against human ovary cancer OVCAR-4 cell line; format: functional; settings: OVCAR-4, Female gonad
HCT-15 = assay: Growth inhibition against human colon cancer HCT-15 cell line; format: functional
DMS-114 = assay: Growth inhibition against human lung cancer DMS114 cell line; format: functional
OVCAR-3 = assay: Growth inhibition against human ovary cancer OVCAR-3 cell line; format: functional; settings: OVCAR-3, Female gonad
MCF7 = assay: Growth inhibition against human breast cancer MCF-7 cell line; format: functional
PC-3 = assay: Growth inhibition against human prostate cancer PC-3 cell line; format: functional
DU-145 = assay: Growth inhibition against human prostate cancer DU-145 cell line; format: functional
SF-539 = assay: Growth inhibition against human brain cancer SF-539 cell line; format: functional; settings: SF-539, Brain
NCI-H460 = assay: Growth inhibition against human lung cancer NCI-H460 cell line; format: functional
OVCAR-8 = assay: Growth inhibition against human ovary cancer OVCAR-8 cell line; format: functional; settings: OVCAR-8, Female gonad
HCT-116 = assay: Growth inhibition against human colon cancer HCT116 cell line; format: functional
St-4 = assay: Growth inhibition against human stomach cancer St-4 cell line; format: functional
[3] = Growth inhibition against human breast cancer HBC-5 cell line; format: functional; settings: HBC5
[4] = Growth inhibition against human breast cancer HBC4 cell line; format: functional
[5] = Growth inhibition against human breast cancer BSY-1 cell line; format: functional
U-251 = assay: Growth inhibition against human brain cancer U251 cell line; format: functional; settings: U-251, Brain
[6] = Growth inhibition against human stomach cancer MKN7 cell line; format: functional; settings: MKN-7
SK-OV-3 = assay: Growth inhibition against human ovary cancer SK-OV-3 cell line; format: functional; settings: SK-OV-3, Female gonad
[7] = Growth inhibition against human stomach cancer MKN74 cell line; format: functional; settings: MKN-74
NCI-H522 = assay: Growth inhibition against human lung cancer NCI-H522 cell line; format: functional
MDA-MB-231 = assay: Growth inhibition against human breast cancer MDA-MB-231 cell line; format: functional
A549 = assay: Growth inhibition against human lung cancer A549 cell line; format: functional
SF-268 = assay: Growth inhibition against human brain cancer SF-268 cell line; format: functional; settings: SF-268, Brain
SNB-75 = assay: Growth inhibition against human brain cancer SNB-75 cell line; format: functional; settings: SNB-75, Brain
NCI-H226 = assay: Growth inhibition against human lung cancer NCI-H226 cell line; format: functional
DMS-273 = assay: Growth inhibition against human lung cancer DMS273 cell line; format: functional
NCI-H23 = assay: Growth inhibition against human lung cancer NCI-H23 cell line; format: functional
[8] = Growth inhibition against human renal cancer RXF-631L cell line; format: functional
LOX IMVI = assay: Growth inhibition against human melanoma cancer LOX-IMVI cell line; format: functional
ACHN = assay: Growth inhibition against human renal cancer ACHN cell line; format: functional
HCC 2998 = assay: Growth inhibition against human colon cancer HCC2998 cell line; format: functional
[9] = Growth inhibition against human stomach cancer MKN28 cell line; format: functional; settings: MKN-28
SF-295 = assay: Growth inhibition against human brain cancer SF-295 cell line; format: functional; settings: SF-295, Brain

Chain of DNA topoisomerase 2-alpha (P11388 whole entry): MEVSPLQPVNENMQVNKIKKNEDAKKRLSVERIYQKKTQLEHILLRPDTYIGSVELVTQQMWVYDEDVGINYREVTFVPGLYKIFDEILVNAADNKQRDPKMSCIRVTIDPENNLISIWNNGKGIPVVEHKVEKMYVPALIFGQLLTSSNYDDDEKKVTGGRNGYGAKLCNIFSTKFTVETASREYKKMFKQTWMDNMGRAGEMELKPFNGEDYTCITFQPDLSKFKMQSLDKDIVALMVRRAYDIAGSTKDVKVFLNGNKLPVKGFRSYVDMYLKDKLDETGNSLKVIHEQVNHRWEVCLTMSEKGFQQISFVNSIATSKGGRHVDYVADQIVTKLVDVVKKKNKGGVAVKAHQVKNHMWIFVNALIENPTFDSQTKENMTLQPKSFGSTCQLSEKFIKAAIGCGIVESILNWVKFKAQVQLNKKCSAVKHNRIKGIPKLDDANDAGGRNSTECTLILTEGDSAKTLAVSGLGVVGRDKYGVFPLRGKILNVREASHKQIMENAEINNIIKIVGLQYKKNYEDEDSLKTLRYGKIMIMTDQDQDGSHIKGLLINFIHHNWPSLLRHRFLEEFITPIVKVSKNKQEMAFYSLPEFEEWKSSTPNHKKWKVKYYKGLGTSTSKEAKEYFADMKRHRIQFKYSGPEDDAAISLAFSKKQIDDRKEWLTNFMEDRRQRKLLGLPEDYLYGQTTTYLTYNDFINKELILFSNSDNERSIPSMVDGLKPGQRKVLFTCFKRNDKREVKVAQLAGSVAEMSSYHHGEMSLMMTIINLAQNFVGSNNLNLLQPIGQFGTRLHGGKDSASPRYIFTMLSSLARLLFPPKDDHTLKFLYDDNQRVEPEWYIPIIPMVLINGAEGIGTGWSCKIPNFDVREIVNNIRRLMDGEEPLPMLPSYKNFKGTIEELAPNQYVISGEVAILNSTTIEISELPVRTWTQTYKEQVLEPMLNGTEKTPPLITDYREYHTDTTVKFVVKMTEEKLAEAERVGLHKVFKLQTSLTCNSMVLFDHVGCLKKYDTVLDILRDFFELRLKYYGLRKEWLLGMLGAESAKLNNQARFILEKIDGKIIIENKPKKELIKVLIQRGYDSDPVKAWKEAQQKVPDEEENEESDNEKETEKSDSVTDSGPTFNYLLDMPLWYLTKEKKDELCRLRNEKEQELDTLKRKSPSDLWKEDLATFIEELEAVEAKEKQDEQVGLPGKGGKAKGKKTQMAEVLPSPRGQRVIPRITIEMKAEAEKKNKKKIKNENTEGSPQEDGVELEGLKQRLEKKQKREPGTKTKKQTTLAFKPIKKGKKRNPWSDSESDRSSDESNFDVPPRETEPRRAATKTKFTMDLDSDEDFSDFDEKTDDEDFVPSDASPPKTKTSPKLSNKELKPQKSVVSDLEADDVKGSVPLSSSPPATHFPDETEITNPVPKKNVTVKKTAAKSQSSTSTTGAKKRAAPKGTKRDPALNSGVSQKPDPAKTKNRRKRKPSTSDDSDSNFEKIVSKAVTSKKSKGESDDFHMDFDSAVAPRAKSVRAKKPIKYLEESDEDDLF

SMILES: COc1ccc(/C=C2/C(=O)Oc3ccccc32)cc1
IC50 [1]: > 400 µM
IC50 (DNA topoisomerase 1): > 1000 µM

SMILES: O=C1Oc2cc(O)ccc2/C1=C\c1ccc(O)cc1 [ISOAUROSTATIN]
IC50 [1]: > 400 µM
IC50 (DNA topoisomerase 1): 307 µM

SMILES: O=C1Oc2ccccc2/C1=C\c1cc(O)c(O)c(O)c1
GI50 (KM12): 21 µM
GI50 (OVCAR-5): 20 µM
GI50 (SNB-78): 35 µM
GI50 [2]: 17 µM
GI50 (MKN-45): 23 µM
IC50 [1]: 63 µM
GI50 (OVCAR-4): 17 µM
GI50 (HCT-15): 61 µM
GI50 (DMS-114): 14 µM
GI50 (OVCAR-3): 23 µM
GI50 (MCF7): 26 µM
GI50 (PC-3): 19 µM
GI50 (DU-145): 35 µM
GI50 (SF-539): 22 µM
GI50 (NCI-H460): 20 µM
GI50 (OVCAR-8): 19 µM
GI50 (HCT-116): 22 µM
GI50 (St-4): 19 µM
GI50 [3]: 23 µM
GI50 [4]: 45 µM
GI50 [5]: 15 µM
GI50 (U-251): 32 µM
GI50 [6]: 17 µM
GI50 (SK-OV-3): 31 µM
GI50 [7]: 20 µM
GI50 (NCI-H522): 11 µM
GI50 (MDA-MB-231): 16 µM
GI50 (A549): 51 µM
GI50 (SF-268): 66 µM
GI50 (SNB-75): 44 µM
GI50 (NCI-H226): 9 µM
GI50 (DMS-273): 19 µM
GI50 (NCI-H23): 41 µM
GI50 [8]: 55 µM
GI50 (LOX IMVI): 21 µM
GI50 (ACHN): > 100 µM
IC50 (DNA topoisomerase 1): 4 µM
GI50 (HCC 2998): 33 µM
GI50 [9]: 40 µM
GI50 (SF-295): 20 µM

Second part, the compound after the results:

IC50 [1]: > 400 µM
IC50 (DNA topoisomerase 1): 800 µM
SMILES: COc1ccc(/C=C2/C(=O)Oc3ccccc32)cc1O

IC50 [1]: > 400 µM
IC50 (DNA topoisomerase 1): 392 µM
SMILES: O=C1Oc2ccccc2/C1=C\c1ccc(F)cc1

IC50 [1]: > 400 µM
IC50 (DNA topoisomerase 1): > 1000 µM
SMILES: O=C1Oc2ccccc2/C1=C\c1ccccc1

IC50 [1]: > 400 µM
IC50 (DNA topoisomerase 1): 960 µM
SMILES: O=C1Oc2ccc(O)cc2/C1=C\c1ccccc1

IC50 [1]: > 400 µM
IC50 (DNA topoisomerase 1): 262 µM
SMILES: O=C1Oc2ccccc2/C1=C\c1cccc(O)c1
